In ChEMBL document CHEMBL1781995, “Acenaphtho[1,2-b]pyrrole-based selective fibroblast growth factor receptors 1 (FGFR1) inhibitors: design, synthesis, and biological activity” (J Med Chem, 2011) one finds IC50, Activity and inhibition data, which are given here for 27 compounds.

As a reminder, the IC50 is the concentration that inhibits the measured activity by half. Low readings indicate greater potency in that assay, high ones weaker potency in that assay.

SMILES strings stand for the structures. Calls of active or inactive are those of the source. The rule behind the calls is not given here. A value given as a limit tells only on which side of the number the result lay.

Test [1] addresses T1, Fibroblast growth factor receptor 1 (Homo sapiens, UniProt P11362). Briefly: Inhibition of FGFR1 using poly(Glu-Tyr)4:1 as substrate after 60 mins by ELISA. A general note: ELISA stands for enzyme-linked immunosorbent assay.
Target sequence in this assay (P11362 whole entry): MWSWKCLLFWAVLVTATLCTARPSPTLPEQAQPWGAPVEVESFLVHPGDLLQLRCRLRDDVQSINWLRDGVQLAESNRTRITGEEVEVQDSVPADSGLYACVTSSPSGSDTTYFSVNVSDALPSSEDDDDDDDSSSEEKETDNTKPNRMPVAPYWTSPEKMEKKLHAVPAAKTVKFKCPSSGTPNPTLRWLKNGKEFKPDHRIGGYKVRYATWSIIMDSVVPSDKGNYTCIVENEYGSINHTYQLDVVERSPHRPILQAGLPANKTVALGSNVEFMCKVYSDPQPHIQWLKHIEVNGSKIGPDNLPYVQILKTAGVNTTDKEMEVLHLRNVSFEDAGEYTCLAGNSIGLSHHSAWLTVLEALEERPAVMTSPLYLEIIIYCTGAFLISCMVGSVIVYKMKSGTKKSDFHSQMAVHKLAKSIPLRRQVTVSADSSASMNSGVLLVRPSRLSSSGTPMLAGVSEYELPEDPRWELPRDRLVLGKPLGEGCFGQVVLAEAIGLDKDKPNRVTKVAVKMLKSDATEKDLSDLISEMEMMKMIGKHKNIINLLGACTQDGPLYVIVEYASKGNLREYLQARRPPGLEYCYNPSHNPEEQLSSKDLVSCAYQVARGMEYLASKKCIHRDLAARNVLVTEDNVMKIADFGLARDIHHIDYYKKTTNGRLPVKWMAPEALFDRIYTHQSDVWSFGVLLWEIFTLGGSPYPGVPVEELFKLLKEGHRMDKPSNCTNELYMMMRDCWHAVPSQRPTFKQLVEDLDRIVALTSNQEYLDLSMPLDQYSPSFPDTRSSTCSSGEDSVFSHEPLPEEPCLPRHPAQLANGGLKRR
In another test the test system is WI-38. Briefly: Antiproliferative activity against human WI38 cells expressing FGFR after 72 hrs by SRB assay. It counts as cell-based. The conditions noted are these: WI-38, 72 h. In a few lines: (§1)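 Cells seeded and grown 24 h, then exposed to increasing compound concentrations for 72 h without medium change. Fixed with cold 10% TCA 1 h at 4 °C, stained 15 min with 4 mg/mL SRB in 1% acetic acid, rinsed, dye dissolved in 10 mM Tris base, A515 read. Inhibition = (1 − A515treated/A515control)×100; IC50 by Logit method from at least three independent tests.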

The next test has as its system T-24. As to the kind of experiment: Antiproliferative activity against human T24 cells expressing FGFR after 72 hrs by SRB assay. It counts as functional, cell-based. Conditions: T-24, 72 h. In a few lines:
as §1

The next test deals with BXPC-3. As to the kind of experiment: Antiproliferative activity against human BxPC3 cells expressing FGFR after 72 hrs by SRB assay. It counts as functional, cell-based. Conditions: BXPC-3, 72 h. In a few lines:
as §1
On the technique in general: The SRB assay estimates cell density from bound dye.

The subject of the next test is Calf thymus DNA. As to the kind of experiment: Binding affinity to calf thymus DNA at 20 uM by circular dichroism assay. The test is classed as nucleic-acid assay. The conditions noted are these: Bos taurus. (In general: CD spectra are sensitive to the conformation of chiral molecules.)
Test [2] concerns the target T1, Fibroblast growth factor receptor 1. As to the kind of experiment: Inhibition of FGFR1 in human BxPC3 cells assessed as reduction of Erk1/2 phosphorylation at 10 uM after 12 hrs by Western blot analysis. The test is classed as cell-based. Conditions: BXPC-3. In a few lines:
(§2)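 BxPC3 cells plated at 3 × 10^5 per well, serum-starved 24 h, then treated 12 h with compound (1.25, 2.5, 5, 10 μM). Whole-cell lysates run on 10% SDS-PAGE and immunoblotted for phospho-FGFR1 (Tyr653/654), phospho-Erk1/2 (T202/Y204), phospho-Akt and totals, with GAPDH loading control.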
Target sequence in this assay (P11362 22-822 limits assumed): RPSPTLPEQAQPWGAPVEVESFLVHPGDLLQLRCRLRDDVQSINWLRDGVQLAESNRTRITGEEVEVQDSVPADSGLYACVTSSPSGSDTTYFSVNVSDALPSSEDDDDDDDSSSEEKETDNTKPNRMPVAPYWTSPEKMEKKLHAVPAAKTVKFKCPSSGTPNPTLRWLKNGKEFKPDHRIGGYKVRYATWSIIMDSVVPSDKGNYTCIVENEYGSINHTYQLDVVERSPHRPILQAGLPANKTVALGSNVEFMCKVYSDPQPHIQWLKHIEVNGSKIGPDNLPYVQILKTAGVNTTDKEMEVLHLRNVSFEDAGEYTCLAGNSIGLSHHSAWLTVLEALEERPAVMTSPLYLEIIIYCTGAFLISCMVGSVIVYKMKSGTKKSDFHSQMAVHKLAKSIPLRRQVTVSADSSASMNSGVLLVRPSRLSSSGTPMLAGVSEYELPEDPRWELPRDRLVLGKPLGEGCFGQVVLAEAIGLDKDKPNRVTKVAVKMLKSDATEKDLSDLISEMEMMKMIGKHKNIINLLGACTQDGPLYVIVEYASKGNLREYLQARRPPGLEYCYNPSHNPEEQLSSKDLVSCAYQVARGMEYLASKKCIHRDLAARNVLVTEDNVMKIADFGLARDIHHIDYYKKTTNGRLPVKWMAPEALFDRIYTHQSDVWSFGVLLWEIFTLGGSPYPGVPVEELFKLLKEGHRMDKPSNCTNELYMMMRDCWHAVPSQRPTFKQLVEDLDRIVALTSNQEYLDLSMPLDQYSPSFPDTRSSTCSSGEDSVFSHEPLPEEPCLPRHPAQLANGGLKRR

Test [3] has the same target. Briefly: Inhibition of b-FGF-induced FGFR1 phosphorylation in human BxPC3 cells at 1.25 uM after 12 hrs by Western blot analysis. It counts as cell-based. Conditions: BXPC-3. In a few lines: as §2
Target sequence in this assay (P11362 22-822 limits assumed): as above
The target is the same in test [4]. Briefly: Inhibition of b-FGF-induced FGFR1 phosphorylation in human BxPC3 cells at 10 uM after 12 hrs by Western blot analysis relative to control. It counts as cell-based. Conditions: BXPC-3. In short, it runs like this: as §2
Target sequence in this assay (P11362 22-822 limits assumed): as above
Test [5] has the same target. As to the kind of experiment: Inhibition of b-FGF-induced FGFR1 phosphorylation in human BxPC3 cells after 12 hrs by Western blot analysis. The test is classed as cell-based. Conditions: BXPC-3. In short, it runs like this:
as §2
Target sequence in this assay (P11362 22-822 limits assumed): as above

Test [6] has the same target. As to the kind of experiment: Inhibition of FGFR1 in human BxPC3 cells assessed as reduction of Akt phosphorylation at 10 uM after 12 hrs by Western blot analysis. It counts as cell-based. The conditions noted are these: BXPC-3. In a few lines: as §2
Target sequence in this assay (P11362 22-822 limits assumed): as above
The target is the same in test [7]. As to the kind of experiment: Inhibition of FGFR1 in human BxPC3 cells assessed as reduction of Erk1/2 phosphorylation after 12 hrs by Western blot analysis. The test is classed as cell-based. Conditions: BXPC-3. In short, it runs like this: as §2
Target sequence in this assay (P11362 22-822 limits assumed): as above

For the compound `N#CC1=C2C(=NC1=O)c1cccc3c(SCCc4cnccn4)ccc2c13`, in [1], the IC50 is more than 10 µM.

Turning to `C=CCSc1ccc2c3c(cccc13)C1=NC(=O)C(C#N)=C12`, in test [1], the IC50 was more than 10 µM.

In turn, `CCOC(=O)C1=C2C(=NC1=O)c1cccc3c(SCCc4cnccn4)ccc2c13` showed an IC50 in test [1] of 2.1 µM.

Consider `C=CCOC(=O)C1=C2C(=NC1=O)c1cccc3c(SCC=C)ccc2c13`, for which the IC50 was found to be 19.7 µM in the test on WI-38, 6.6 µM in the test on T-24, 2.5 µM in the test on BXPC-3 and 0.216 µM in test [1].

Consider `C=CCSc1ccc2c3c(cccc13)C1=NC(=O)C(C(=O)OCC(=O)OCC(F)(F)C(F)(F)F)=C12`, for which the IC50 stood at 45.6 µM in the test with WI-38, 86.4 µM in the test on T-24, 38.5 µM in the test with BXPC-3 and 0.424 µM in [1].

For the compound `N#CC1=C2C(=NC1=O)c1cccc3cccc2c13`, the half-maximal inhibitory concentration (IC50) with WI-38 was found to be 21.7 µM; with T-24, 13.3 µM; with BXPC-3 it was 25 µM; in test [1] it was 4.5 µM.

In the case of `C=CCOC(=O)C1=C2C(=NC1=O)c1cccc3c(SCCC)ccc2c13`, the IC50 is 33.2 µM in the test with WI-38, 13.1 µM in the test on T-24, 12.9 µM in the test with BXPC-3 and more than 10 µM in [1]. For the same compound, the outcome in the test with Calf thymus DNA was Active.

Compound `N#CC1=C2C(=NC1=O)c1cccc3c(SCCN4CCSC4)ccc2c13` showed an IC50 in test [1] of more than 10 µM.

With `CCCSc1ccc2c3c(cccc13)C1=NC(=O)C(C(=O)OCC)=C12`, the IC50 in the test on WI-38 is 9.6 µM; with T-24 it was 1.7 µM; with BXPC-3 it was 5.8 µM; in test [1], more than 10 µM. Moreover, the outcome in the test on Calf thymus DNA was Active.

Turning to `CCOC(=O)C1=C2C(=NC1=O)c1cccc3c(SCCN4CCSC4)ccc2c13`, in test [1], the IC50 is more than 10 µM.

In test [1], `CCOC(=O)C1=C2C(=NC1=O)c1cccc3c(SC4CCOC4C)ccc2c13` (configuration not stated) returned an IC50 of more than 10 µM.

On to `CCCSC(=O)COC(=O)C1=C2C(=NC1=O)c1cccc3cccc2c13`, for which the IC50 in the test on WI-38 was found to be 25.2 µM; in the test with T-24, 10.5 µM; in the test on BXPC-3, 10.1 µM; in [1], 0.065 µM.

Regarding `C=CCSc1ccc2c3c(cccc13)C1=NC(=O)C(C(=O)OCC(=O)SCCC)=C12`, the IC50 in the test with WI-38 was more than 100 µM; in the test with T-24 it was 71.8 µM; in the test on BXPC-3, 13.7 µM; in [1], 0.577 µM.

For the compound `CC(Sc1ccc2c3c(cccc13)C1=NC(=O)C(C#N)=C12)C1(C)CSCO1` (configuration not stated), the concentration for half-maximal inhibition (IC50) in test [1] amounted to 3.6 µM.

Take `N#CC1=C2C(=NC1=O)c1cccc3c(SCCO)ccc2c13`: the IC50 in test [1] is more than 10 µM.

Turning to `CC(C)Sc1ccc2c3c(cccc13)C1=NC(=O)C(C#N)=C12`, the 50% inhibitory concentration (IC50) in [1] was more than 10 µM.

Turning to `CCCSc1ccc2c3c(cccc13)C1=NC(=O)C(C#N)=C12`, the IC50 in [1] is more than 10 µM.

In the case of `CCCSC(=O)COC(=O)C1=C2C(=NC1=O)c1cccc3c(SCCC)ccc2c13`, the IC50 was more than 100 µM in the test with WI-38, 79.1 µM in the test on T-24, 56.3 µM with BXPC-3 and more than 10 µM in test [1].

As to `C=CCSc1ccc2c3c(cccc13)C1=NC(=O)C(C(=O)OCC)=C12`, the inhibition entry in [2], in [3] and in [4] was “Active” throughout. The IC50 was determined as 4.6 µM with WI-38, 0.7 µM with T-24, 2.5 µM in the test on BXPC-3 and 0.485 µM in test [1]. Moreover, the inhibition entry in [5] was “Dose-dependent effect”. For the same compound, the inhibition entry in test [6] is “inactive”.

Regarding `O=C(COC(=O)C1=C2C(=NC1=O)c1cccc3cccc2c13)OCC(F)(F)C(F)(F)F`, the IC50 in the test on WI-38 was 48.3 µM; in the test on T-24 it was 19 µM; in the test with BXPC-3, 23.3 µM; in test [1], 0.077 µM.

For the compound `CC1OCCC1Sc1ccc2c3c(cccc13)C1=NC(=O)C(C#N)=C12` (configuration not stated), in [1], the IC50 is more than 10 µM.

On to `CCCSc1ccc2c3c(cccc13)C1=NC(=O)C(C(=O)OCC(=O)OCC(F)(F)C(F)(F)F)=C12`, for which the IC50 was 58.8 µM in the test on WI-38, more than 100 µM in the test with T-24, 54.1 µM with BXPC-3 and more than 10 µM in test [1].

Regarding `CCOC(=O)C1=C2C(=NC1=O)c1cccc3c(SC(C)C4(C)CSCO4)ccc2c13` (configuration not stated), the 50% inhibitory concentration (IC50) in test [1] was more than 10 µM.

In test [1], `CCOC(=O)C1=C2C(=NC1=O)c1cccc3c(SCCO)ccc2c13` displayed an IC50 of 0.32 µM.

As for `C=CCOC(=O)C1=C2C(=NC1=O)c1cccc3cccc2c13`, the IC50 worked out at 20.6 µM in the test with WI-38, 3.9 µM in the test on T-24, 4.8 µM in the test with BXPC-3 and 0.019 µM in test [1]. The inhibition result in [7] was “Dose-dependent effect”. In addition, the inhibition entry in test [6] is “inactive”.

`Cc1c[nH]c(/C=C2\C(=O)Nc3ccccc32)c1CCC(=O)O` registered an IC50 in test [1] of 0.334 µM.

In test [1], `CCOC(=O)C1=C2C(=NC1=O)c1cccc3c(SC(C)C)ccc2c13` displayed an IC50 of more than 10 µM.
